19 molecules from ChEMBL document CHEMBL4819082, “Ximaoglaucumins A - F, new cembranoids with anti-inflammatory activities from the South China Sea soft coral Sarcophyton glaucum” (Bioorg Med Chem, 2021) can be followed below.

The first data set concerns BV-2. Nature of the data set: Antiinflammatory activity against mouse BV2 cells assessed as reduction in LPS-induced IL-6 mRNA expression incubated for 2 hrs followed by LPS stimulation and measured after 6 hrs by qRT-PCR analysis. It is filed as functional, cell-based. Particulars: time 8.0 hrs. The essentials:
(§1)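 BV-2 microglia were seeded at 1 × 10⁵ cells/mL, pretreated with compound for 2 h, then given LPS at 100 ng/mL for 6 h. Total RNA was extracted with Trizol and reverse-transcribed to cDNA, and IL-1β or IL-6 transcripts were quantified.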
In general terms: Real-time PCR tracks product formation cycle by cycle.
On to `C/C1=C\C=C(\C(C)C)[C@@H](O)[C@H](O)/C(C)=C/CC/C(C)=C/CC1`, for which the inhibition result was “Dose-Dependent Effect”.
As for `C/C1=C\C=C(\C(C)C)[C@@H](O)C/C(C)=C/CC/C(C)=C/CC1`, the inhibition entry is “Dose-Dependent Effect”.

A further data set deals with BV-2. The data set is described as follows: Antiinflammatory activity against mouse BV2 cells assessed as reduction in LPS-induced NO production at 20 uM incubated for 2 hrs followed by LPS stimulation and measured after 24 hrs by Griess reagent based assay relative to control. It is filed as functional. To be noted: BV-2, 26 h. The method, boiled down: (§2)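 BV-2 cells were seeded at 2.0×10^5 cells/mL in DMEM high-glucose with 10% FBS and grown 24 h at 37 °C, 5% CO₂. They were pretreated with compound for 2 h, then exposed to LPS at 100 ng/mL for 24 h. Medium was mixed 1:1 with Griess buffer for 15 min at room temperature and read at 540 nm. Nitrite came from a sodium nitrite standard curve and was normalized to the LPS-group mean (100%).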
A general note: Griess reagent forms a coloured azo dye with nitrite.
As to `Oc1ccc(/C=C/c2cc(O)cc(O)c2)cc1` [RESVERATROL], the NO production (% of LPS) at 20 µM worked out at 74.3%.

System in another data set: not listed separately
The data set is described as follows: Cytotoxicity against mouse BV2 cells assessed as cell viability at 10 uM measured after 24 hrs by MTT assay. To be noted: read-out: Activity. It counts as cell-based, BV-2. The essentials: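 BV-2 cells were seeded at 1.25×10^4 cells/mL and grown 24 h at 37 °C, 5% CO₂. They were then exposed to compound for 24 h, with 0.5 mg/mL MTT added for the final 3 h. Absorbance was read at 490 nm, and viability was normalized to the untreated control mean (100%).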
In general terms: Tetrazolium dyes change colour on reduction, which living cells bring about.
`CC(=O)O[C@H]1C/C(C)=C/CCC(C)(O)/C=C/C/C(C)=C/C=C\1C(C)C` (stereo partly specified): the viability at 24 h, 10 µM came to 97.2%.
For the molecule `CC(=O)OC/C1=C\CC/C(C)=C/CC[C@](C)(O)[C@H]2C=C(C(C)C)[C@H](C1)O2`, the viability at 24 h, 10 µM amounted to 102%.
Same read-out and setting: the value for `C=C1C[C@H](O)/C(C(C)C)=C\C=C(/C)CC/C=C(\C)CC[C@@H]1OO` was 103%.
Still for that read-out and setting: the value for `C/C1=C\CC[C@](C)(O)/C=C/[C@H](C(C)C)CC/C(C)=C/CC1` was 106%.
Same read-out and setting: the value for `C=C1C[C@H](O)/C(C(C)C)=C\C=C(/C)CC/C=C(\C)CC[C@H]1O` was 96%; that for `C=C1CC/C=C(\C)C[C@H](OC(C)=O)/C(C(C)C)=C\C=C(/C)CC[C@H]1O` was 108%.
As for `C/C1=C\CC[C@](C)(O)[C@H]2C=C(C(C)C)[C@H](C/C(C)=C/CC1)O2`, the viability at 24 h, 10 µM worked out at 99.2%.
For the molecule `C=C1CC/C=C(\C)C[C@H](O)/C(C(C)C)=C\C=C(/C)CC[C@H]1O`, the viability at 24 h, 10 µM stood at 102%.
The same measure, in the same setting: the value for `C/C1=C\CC/C(C)=C/C=C(/C(C)C)[C@@H](O)C[C@](C)(O)/C=C/C1` was 95.2%.
Same read-out and setting: in the case of `CC(=O)OC/C1=C\CC/C(C)=C/CC/C(C)=C/C=C(/C(C)C)[C@@H](O)C1` it was 111%; in that of `C/C1=C\C=C(\C(C)C)[C@@H](O)[C@H](O)/C(C)=C/CC/C(C)=C/CC1`, 101%.
Regarding `C/C1=C\C=C(\C(C)C)CC/C(C)=C/CC/C(C)=C/CC1`, the viability at 24 h, 10 µM came out at 100%.
On the same count and under the same terms, in the case of `C/C1=C\C=C(\C(C)C)CC/C(C)=C/CCC(C)(O)/C=C/C1` (stereo unspecified) it was 101%; in that of `C/C1=C/C=C(/C(C)C)[C@@H](O)C/C(C)=C/CC/C(C)=C/CC1`, 103%; in that of `C/C1=C\C=C(\C(C)C)[C@@H](O)C/C(C)=C/CC/C(C)=C/CC1`, 106%.
On the same count and under the same terms, in the case of `C/C1=C\CC/C(C)=C/C=C(/C(C)C)[C@@H](O)C[C@@](C)(OO)/C=C/C1` it was 104%; in that of `C/C1=C\[C@H]2O[C@](C)(CC[C@H]2C(C)C)[C@@H](O)CC/C(C)=C/CC1`, 99.9%; in that of `C/C1=C\C=C(\C(C)C)[C@@H](O)C[C@]2(C)O[C@H]2CC/C(C)=C/CC1`, 101%.

Another data set has as its system BV-2. The data set is described as follows: Antiinflammatory activity against mouse BV2 cells assessed as reduction in LPS-induced IL-1beta mRNA expression incubated for 2 hrs followed by LPS stimulation and measured after 6 hrs by qRT-PCR analysis. It counts as functional, cell-based. Particulars: time 8.0 hrs. The method, boiled down:
as §1
Take `C/C1=C\C=C(\C(C)C)[C@@H](O)[C@H](O)/C(C)=C/CC/C(C)=C/CC1`: the inhibition entry was “Dose-Dependent Effect”.
Turning to `C/C1=C\C=C(\C(C)C)[C@@H](O)C/C(C)=C/CC/C(C)=C/CC1`, the inhibition result was “Dose-Dependent Effect”.

In the next data set the test system is BV-2. The data set is described as follows: Antiinflammatory activity against mouse BV2 cells assessed as reduction in LPS-induced NO production at 10 uM incubated for 2 hrs followed by LPS stimulation and measured after 24 hrs by Griess reagent based assay relative to control. It is filed as functional. Particulars: BV-2, 26 h. The essentials:
as §2
Regarding `CC(=O)O[C@H]1C/C(C)=C/CCC(C)(O)/C=C/C/C(C)=C/C=C\1C(C)C` (stereo partly specified), the NO production (% of LPS) at 10 µM was determined as 74.4%.
Regarding `CC(=O)OC/C1=C\CC/C(C)=C/CC[C@](C)(O)[C@H]2C=C(C(C)C)[C@H](C1)O2`, the NO production (% of LPS) at 10 µM came out at 92.7%.
Still for that read-out and setting: in the case of `C=C1C[C@H](O)/C(C(C)C)=C\C=C(/C)CC/C=C(\C)CC[C@@H]1OO` it was 74.2%; in that of `C/C1=C\CC[C@](C)(O)/C=C/[C@H](C(C)C)CC/C(C)=C/CC1`, 76.5%.
On the same count and under the same terms, the value for `C=C1C[C@H](O)/C(C(C)C)=C\C=C(/C)CC/C=C(\C)CC[C@H]1O` was 75.9%; that for `C=C1CC/C=C(\C)C[C@H](OC(C)=O)/C(C(C)C)=C\C=C(/C)CC[C@H]1O` was 74.5%.
Same read-out and setting: the value for `C/C1=C\CC[C@](C)(O)[C@H]2C=C(C(C)C)[C@H](C/C(C)=C/CC1)O2` was 82%; that for `C=C1CC/C=C(\C)C[C@H](O)/C(C(C)C)=C\C=C(/C)CC[C@H]1O` was 84.6%.
In the case of `C/C1=C\CC/C(C)=C/C=C(/C(C)C)[C@@H](O)C[C@](C)(O)/C=C/C1`, the NO production (% of LPS) at 10 µM is 79.5%.
On the same count and under the same terms, in the case of `CC(=O)OC/C1=C\CC/C(C)=C/CC/C(C)=C/C=C(/C(C)C)[C@@H](O)C1` it was 71.3%; in that of `C/C1=C\C=C(\C(C)C)[C@@H](O)[C@H](O)/C(C)=C/CC/C(C)=C/CC1`, 68.7%; in that of `C/C1=C\C=C(\C(C)C)CC/C(C)=C/CC/C(C)=C/CC1`, 85.5%.
With `C/C1=C\C=C(\C(C)C)CC/C(C)=C/CCC(C)(O)/C=C/C1` (stereo unspecified), the NO production (% of LPS) at 10 µM stood at 80.2%.
On the same count and under the same terms, in the case of `C/C1=C/C=C(/C(C)C)[C@@H](O)C/C(C)=C/CC/C(C)=C/CC1` it was 88.8%; in that of `C/C1=C\C=C(\C(C)C)[C@@H](O)C/C(C)=C/CC/C(C)=C/CC1`, 67.8%.
For the molecule `C/C1=C\CC/C(C)=C/C=C(/C(C)C)[C@@H](O)C[C@@](C)(OO)/C=C/C1`, the NO production (% of LPS) at 10 µM was 85.3%.
Same read-out and setting: in the case of `C/C1=C\[C@H]2O[C@](C)(CC[C@H]2C(C)C)[C@@H](O)CC/C(C)=C/CC1` it was 87.2%; in that of `C/C1=C\C=C(\C(C)C)[C@@H](O)C[C@]2(C)O[C@H]2CC/C(C)=C/CC1`, 77.9%.
